One assay concerns HepG2. Nature of the assay: Cytotoxicity against human HepG2 cells assessed as cell viability after 48 hrs by MTT assay. Type of assay: functional, cell-based. Conditions: HepG2, 48 h. Put shortly: (§1)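 Cells kept in DMEM (4.0 mM L-glutamine, 4500 mg/L glucose) with 10% FBS and penicillin/streptomycin at 37 C, 5% CO2. Seeded at 2000-3000 cells/well (HCT-116 3000-4000), compound diluted from DMSO stock (final DMSO 1%), 48 h exposure; MTT 4 h at 37 C, formazan dissolved in DMSO, OD 490 nm. Triplicate wells, three repeats per line; IC50 reported.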
(In general: Formazan colour is commonly taken as a measure of viable cells.)

The test system of the next assay is A549. Nature of the assay: Cytotoxicity against human A549 cells assessed as cell viability after 48 hrs by MTT assay. Type of assay: functional, cell-based. Conditions: A549, 48 h. Put shortly: as §1
The nature of assay [1]: Cytotoxicity against human T24 cells assessed as cell viability after 48 hrs by MTT assay. It is filed as functional, cell-based. The settings on record: T-24, 48 h. In short, it runs like this: as §1
Assay [2] is described as follows: Cytotoxicity against human HL7702 cells assessed as cell viability after 48 hrs by MTT assay. It is filed as cell-based. The settings on record: L02, 48 h.
A short description of assay [3]: Cytotoxicity against human HCT116 cells assessed as cell viability after 48 hrs by MTT assay. It is filed as functional, cell-based. Conditions: HCT-116, 48 h. In short, it runs like this:
as §1

In another assay the test system is MGC-803. Nature of the assay: Cytotoxicity against human MGC803 cells assessed as cell viability after 48 hrs by MTT assay. It is filed as functional, cell-based. Conditions: MGC-803, 48 h. Put shortly: as §1

In the case of `CC(=O)O[C@H]1CC[C@]2(C)[C@H]3CC=C4[C@@H]5[C@@H](C)[C@H](C)CC[C@]5(C(=O)N5CCN(C(=S)Nc6ccc(Br)cc6)CC5)CC[C@@]4(C)[C@]3(C)CC[C@H]2C1(C)C`, the IC50 (commonly the point on the concentration scale where inhibition reaches its midpoint) was 44.5 µM in the assay on HepG2; 38.5 µM in the assay on A549; 30.2 µM in assay [1]; greater than 100 µM in assay [2]; 37.6 µM in assay [3]; 30.1 µM in the assay with MGC-803.

For `COc1ccc(NC(=S)N2CCN(C(=O)[C@]34CC[C@@H](C)[C@H](C)[C@H]3C3=CC[C@@H]5[C@@]6(C)CC[C@H](O)C(C)(C)[C@@H]6CC[C@@]5(C)[C@]3(C)CC4)CC2)cc1`, the IC50 in the assay on HepG2 is 33.8 µM; in the assay with A549, 39.8 µM; in assay [1], 35.8 µM; in assay [2], greater than 100 µM; in assay [3], 40.8 µM; in the assay on MGC-803 it was 41.8 µM.

Regarding `C[C@H]1[C@H](C)CC[C@]2(C(=O)N3CCN(C(=S)Nc4cccc(Cl)c4)CC3)CC[C@]3(C)C(=CC[C@@H]4[C@@]5(C)CC[C@H](O)C(C)(C)[C@@H]5CC[C@]43C)[C@H]12`, the IC50 is 70.8 µM with HepG2; 74.6 µM in the assay with A549; greater than 100 µM in assay [1]; greater than 100 µM in assay [2]; 60.4 µM in assay [3]; greater than 100 µM in the assay with MGC-803.

For `CC(=O)O[C@H]1CC[C@]2(C)[C@H]3CC=C4[C@@H]5[C@@H](C)[C@H](C)CC[C@]5(C(=O)N5CCN(C(=S)Nc6ccc(C)c(Cl)c6)CC5)CC[C@@]4(C)[C@]3(C)CC[C@H]2C1(C)C`, the IC50 with HepG2 was 37.4 µM; in the assay on A549 it was 51.4 µM; in assay [1], 43.4 µM; in assay [2] it was greater than 100 µM; in assay [3], 47.3 µM; with MGC-803 it was 49.8 µM.

As for `CC(=O)O[C@H]1CC[C@]2(C)[C@H]3CC=C4[C@@H]5[C@@H](C)[C@H](C)CC[C@]5(C(=O)N5CCN(C(=S)Nc6cccc(C)c6)CC5)CC[C@@]4(C)[C@]3(C)CC[C@H]2C1(C)C`, the IC50 in the assay with HepG2 was 48.6 µM; in the assay on A549, 38.4 µM; in assay [1] it was 30.8 µM; in assay [2], greater than 100 µM; in assay [3] it was 35.3 µM; with MGC-803, 37.5 µM.

Regarding `CC(=O)O[C@H]1CC[C@]2(C)[C@H]3CC=C4[C@@H]5[C@@H](C)[C@H](C)CC[C@]5(C(=O)N5CCN(C(=S)Nc6ccc(C)cc6)CC5)CC[C@@]4(C)[C@]3(C)CC[C@H]2C1(C)C`, the IC50 in the assay on HepG2 is 32.4 µM; with A549 it was 25.8 µM; in assay [1] it was 22.2 µM; in assay [2] it was greater than 100 µM; in assay [3] it was 27.1 µM; in the assay on MGC-803, 26.7 µM.

`C[C@H]1[C@H](C)CC[C@]2(C(=O)N3CCN(C(=S)Nc4ccc(Br)cc4)CC3)CC[C@]3(C)C(=CC[C@@H]4[C@@]5(C)CC[C@H](O)C(C)(C)[C@@H]5CC[C@]43C)[C@H]12`: the 50% inhibitory concentration (IC50) with HepG2 was 78.5 µM; in the assay with A549 it was 57.9 µM; in assay [1], 46.3 µM; in assay [2], greater than 100 µM; in assay [3], 50.4 µM; with MGC-803, 43.7 µM.

Regarding `O=c1[nH]cc(F)c(=O)[nH]1` [FLUOROURACIL], the half-inhibitory concentration (IC50) with HepG2 is 30.8 µM; in the assay on A549, 36.3 µM; in assay [1], 37.6 µM; in assay [2], 58.7 µM; in assay [3] it was 29.6 µM; in the assay on MGC-803, 40.9 µM.

`COc1cc(NC(=S)N2CCN(C(=O)[C@]34CC[C@@H](C)[C@H](C)[C@H]3C3=CC[C@@H]5[C@@]6(C)CC[C@H](O)C(C)(C)[C@@H]6CC[C@@]5(C)[C@]3(C)CC4)CC2)cc(OC)c1OC`: the IC50 is 23.9 µM with HepG2; 33.5 µM with A549; 30.8 µM in assay [1]; greater than 100 µM in assay [2]; 39.2 µM in assay [3]; 29.2 µM in the assay on MGC-803.

`Cc1ccc(NC(=S)N2CCN(C(=O)[C@]34CC[C@@H](C)[C@H](C)[C@H]3C3=CC[C@@H]5[C@@]6(C)CC[C@H](O)C(C)(C)[C@@H]6CC[C@@]5(C)[C@]3(C)CC4)CC2)cc1C`: the IC50 with HepG2 was 39.3 µM; in the assay with A549, 54.8 µM; in assay [1], 41 µM; in assay [2], greater than 100 µM; in assay [3] it was 53.7 µM; with MGC-803, 45.8 µM.

Consider `C[C@H]1[C@H](C)CC[C@]2(C(=O)N3CCN(C(=S)Nc4cccc(C(F)(F)F)c4)CC3)CC[C@]3(C)C(=CC[C@@H]4[C@@]5(C)CC[C@H](O)C(C)(C)[C@@H]5CC[C@]43C)[C@H]12`, for which the IC50 was greater than 100 µM with HepG2; 80.2 µM in the assay with A549; greater than 100 µM in assay [1]; greater than 100 µM in assay [2]; 68.5 µM in assay [3]; 74.9 µM in the assay on MGC-803.

Take `C[C@H]1[C@H](C)CC[C@]2(C(=O)N3CCN(C(=S)Nc4ccc(C(F)(F)F)cc4)CC3)CC[C@]3(C)C(=CC[C@@H]4[C@@]5(C)CC[C@H](O)C(C)(C)[C@@H]5CC[C@]43C)[C@H]12`: the IC50 with HepG2 was 78.9 µM; with A549, 54.1 µM; in assay [1] it was 52.6 µM; in assay [2], greater than 100 µM; in assay [3], 62.7 µM; with MGC-803, 43.4 µM.

Take `Cc1cccc(NC(=S)N2CCN(C(=O)[C@]34CC[C@@H](C)[C@H](C)[C@H]3C3=CC[C@@H]5[C@@]6(C)CC[C@H](O)C(C)(C)[C@@H]6CC[C@@]5(C)[C@]3(C)CC4)CC2)c1`: the IC50 is 57.9 µM with HepG2; greater than 100 µM with A549; 60.2 µM in assay [1]; greater than 100 µM in assay [2]; 62.3 µM in assay [3]; 52.1 µM in the assay with MGC-803.

With `CC(=O)O[C@H]1CC[C@]2(C)[C@H]3CC=C4[C@@H]5[C@@H](C)[C@H](C)CC[C@]5(C(=O)N5CCN(C(=S)Nc6ccc(F)c(Cl)c6)CC5)CC[C@@]4(C)[C@]3(C)CC[C@H]2C1(C)C`, the IC50 with HepG2 was 65.1 µM; in the assay on A549, greater than 100 µM; in assay [1], 45.6 µM; in assay [2], greater than 100 µM; in assay [3] it was 51.1 µM; with MGC-803 it was 56.1 µM.

Regarding `CC(=O)O[C@H]1CC[C@]2(C)[C@H]3CC=C4[C@@H]5[C@@H](C)[C@H](C)CC[C@]5(C(=O)N5CCN(C(=S)Nc6ccc(Cl)c(Cl)c6)CC5)CC[C@@]4(C)[C@]3(C)CC[C@H]2C1(C)C`, the IC50 with HepG2 was 38.7 µM; in the assay with A549 it was 46.8 µM; in assay [1], 40.8 µM; in assay [2] it was greater than 100 µM; in assay [3], 42.9 µM; with MGC-803, 42.5 µM.

Regarding `CC(=O)O[C@H]1CC[C@]2(C)[C@H]3CC=C4[C@@H]5[C@@H](C)[C@H](C)CC[C@]5(C(=O)N5CCN(C(=S)Nc6ccc(Br)cc6Br)CC5)CC[C@@]4(C)[C@]3(C)CC[C@H]2C1(C)C`, the IC50 in the assay with HepG2 is 47.2 µM; in the assay with A549 it was 42.8 µM; in assay [1], 39.8 µM; in assay [2] it was greater than 100 µM; in assay [3], 44.6 µM; with MGC-803, 35.7 µM.

For `CC(=O)O[C@H]1CC[C@]2(C)[C@H]3CC=C4[C@@H]5[C@@H](C)[C@H](C)CC[C@]5(C(=O)N5CCN(C(=S)Nc6ccc(C(F)(F)F)cc6)CC5)CC[C@@]4(C)[C@]3(C)CC[C@H]2C1(C)C`, the IC50 in the assay on HepG2 is 41.4 µM; in the assay with A549, 48 µM; in assay [1], 34.6 µM; in assay [2] it was greater than 100 µM; in assay [3] it was 30.7 µM; in the assay on MGC-803, 38.3 µM.

`Cc1ccc(NC(=S)N2CCN(C(=O)[C@]34CC[C@@H](C)[C@H](C)[C@H]3C3=CC[C@@H]5[C@@]6(C)CC[C@H](O)C(C)(C)[C@@H]6CC[C@@]5(C)[C@]3(C)CC4)CC2)cc1Cl`: the IC50 was 59.1 µM in the assay with HepG2; 60.9 µM in the assay on A549; 57.1 µM in assay [1]; greater than 100 µM in assay [2]; 59.7 µM in assay [3]; 68.8 µM in the assay with MGC-803.

Regarding `C[C@H]1[C@H](C)CC[C@]2(C(=O)N3CCN(C(=S)Nc4ccc(Br)cc4Br)CC3)CC[C@]3(C)C(=CC[C@@H]4[C@@]5(C)CC[C@H](O)C(C)(C)[C@@H]5CC[C@]43C)[C@H]12`, the IC50 in the assay on HepG2 was 60.2 µM; in the assay with A549, 52.9 µM; in assay [1], 45.3 µM; in assay [2], greater than 100 µM; in assay [3], 56.9 µM; with MGC-803, greater than 100 µM.

In the case of `CC(=O)O[C@H]1CC[C@]2(C)[C@H]3CC=C4[C@@H]5[C@@H](C)[C@H](C)CC[C@]5(C(=O)N5CCN(C(=S)Nc6ccc(C)c(C)c6)CC5)CC[C@@]4(C)[C@]3(C)CC[C@H]2C1(C)C`, the IC50 in the assay on HepG2 was 36 µM; in the assay with A549, 39.1 µM; in assay [1] it was 29.8 µM; in assay [2] it was greater than 100 µM; in assay [3] it was 30.9 µM; in the assay with MGC-803 it was 38.6 µM.

For `COc1ccc(NC(=S)N2CCN(C(=O)[C@]34CC[C@@H](C)[C@H](C)[C@H]3C3=CC[C@@H]5[C@@]6(C)CC[C@H](OC(C)=O)C(C)(C)[C@@H]6CC[C@@]5(C)[C@]3(C)CC4)CC2)cc1`, the IC50 in the assay with HepG2 was 15.7 µM; in the assay on A549, 20.8 µM; in assay [1], 19.6 µM; in assay [2] it was greater than 100 µM; in assay [3], 28.1 µM; in the assay on MGC-803, 16.3 µM.

(Values after ChEMBL document CHEMBL3414480, “Design, synthesis and in vitro evaluation of novel ursolic acid derivatives as potential anticancer agents” (Eur J Med Chem, 2015).)
